Article PMC9464004 (Drug Design, Development and Therapy, 2022)
Like-named read-outs stand apart in the source and are kept apart here.

How the values were obtained:
[1] = format: in vivo, human; details: for CL/F: mean ± SD
Procedure, shortened: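 Healthy Chinese adults took 200 or 400 mg test compound once daily for 8 days. Blood was drawn pre/post-dose Day 1, pre-dose Days 2–8 and post-dose Day 8. Parent and main metabolite were measured by validated LC-MS/MS after protein precipitation, with deuterated internal standards. Linear ranges: 2.00–2000 and 10.0–10,000 ng/mL. Noncompartmental analysis used trapezoidal AUC. CL/F came from AUCtau. Below-limit values counted as zero.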

Chinese healthy subjects [2] = experiment: 24-hour urinary glucose excretion; format: in vivo, human
Procedure, shortened: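 Randomized, double-blind, placebo-controlled study in healthy Chinese adults given 200 or 400 mg test compound or placebo orally once daily before the first meal for 8 days. Post-dose urine was pooled over 24 h in 0–8 h and 8–24 h fractions on Day 1 and Day 8. Glucose was assayed centrally, with results withheld from investigators, and reported as absolute excretion.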

Chinese healthy subjects [3] = format: in vivo, human
Procedure, shortened: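 Safety population comprised all randomized subjects receiving ≥1 double-blind dose (200 or 400 mg daily test compound or placebo, 8 days), analysed by treatment received. TEAEs were counted from first dose to study end and graded by NCI-CTCAE. Vital signs, ECG and local-lab haematology, coagulation, biochemistry, serology, urinalysis and pregnancy tests were monitored. Summaries were descriptive, with no significance testing.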

SGLT2 = details: cited from earlier work
[4] = cited from earlier work
[5] = test system: healthy volunteers in the United States; details: achieved at the 300mg dose, study LX4211-1-101; cited from earlier work
[6] = across sotagliflozin treatment groups
[7] = sotagliflozin 200 mg qd, 8 days, N=9
[8] = sotagliflozin 400 mg qd, 8 days, N=9
[9] = co-administered with food (high fat/high caloric)

CCOc1ccc(Cc2cc([C@@H]3O[C@H](SC)[C@@H](O)[C@H](O)[C@H]3O)ccc2Cl)cc1 [Sotagliflozin]
degree of accumulation ([1]; 200 or 400 mg qd for 8 days): less than 2 fold
estimated increase for AUCtau for a 2-fold increase between doses ([1]; Day 1, 200 to 400 mg): 2.02 fold
estimated increase for Cmax for a 2-fold increase between doses ([1]; Day 1, 200 to 400 mg): 1.56 fold
estimated increase for AUCtau for a 2-fold increase between doses ([1]; Day 8, 200 to 400 mg): 1.70 fold
estimated increase for Cmax for a 2-fold increase between doses ([1]; Day 8, 200 to 400 mg): 1.89 fold
half-life ([1]; human, plasma, oral, 400 mg, Mean t1/2z, range over 200 and 400 mg dose levels, Day 8): 20.5 to 22.4 h
CL/F ([1]; sotagliflozin 200 mg qd, Day 8): 267 L/h
CL/F ([1]; sotagliflozin 400 mg qd, Day 8): 307 L/h
24-hour UGE (Chinese healthy subjects [2]; sotagliflozin 200 mg qd, Day 1, mean (±SD)): 188.17 (±51.957) mmol
24-hour UGE (Chinese healthy subjects [2]; sotagliflozin 200 mg qd, Day 8, mean ± SD): 213.02 (±67.216) mmol
24-hour UGE (Chinese healthy subjects [2]; sotagliflozin 400 mg qd, Day 1, mean (±SD)): 250.18 (±38.063) mmol
24-hour UGE (Chinese healthy subjects [2]; sotagliflozin 400 mg qd, Day 8, mean ± SD): 263.90 (±56.665) mmol
tolerability (Chinese healthy subjects [3]; 200 mg and 400 mg per day, 8 days): well tolerated
PCSAs of QRS interval >110 ms, number of subjects (Chinese healthy subjects [3]; 200mg sotagliflozin, none increased from baseline ≥25%): 2
asymptomatic alanine aminotransferase (ALT) increase (Chinese healthy subjects [3]; AE in 1 subject (400 mg group)): < 2 × upper limit of normal (ULN)
constipation, number of subjects (Chinese healthy subjects [3]; [6]): 1
dizziness, number of subjects (Chinese healthy subjects [3]; [6]): 2
folliculitis, number of subjects (Chinese healthy subjects [3]; [6]): 1
TEAE: Blood phosphorus increased (Chinese healthy subjects [3]; [7]): 1 (11.1%) n (%)
TEAE: Chest discomfort (Chinese healthy subjects [3]; [7]): 1 (11.1%) n (%)
TEAE: Dizziness (Chinese healthy subjects [3]; [7]): 1 (11.1%) n (%)
TEAE: Folliculitis (Chinese healthy subjects [3]; [7]): 1 (11.1%) n (%)
TEAE: Petechiae (Chinese healthy subjects [3]; [7]): 1 (11.1%) n (%)
TEAE: Proteinuria (Chinese healthy subjects [3]; [7]): 1 (11.1%) n (%)
TEAE: White blood cell count decreased (Chinese healthy subjects [3]; [7]): 1 (11.1%) n (%)
increased blood ketone body (TEAE value) (Chinese healthy subjects [3]; sotagliflozin 400 mg group, 1 subject): 0.61 mmol/L
TEAE: Alanine aminotransferase increased (Chinese healthy subjects [3]; [8]): 1 (11.1%) n (%)
TEAE: Asthenia (Chinese healthy subjects [3]; [8]): 1 (11.1%) n (%)
TEAE: Blood ketone body increased (Chinese healthy subjects [3]; [8]): 1 (11.1%) n (%)
TEAE: Blood urine present (Chinese healthy subjects [3]; [8]): 1 (11.1%) n (%)
TEAE: Constipation (Chinese healthy subjects [3]; [8]): 1 (11.1%) n (%)
TEAE: Dermatitis (Chinese healthy subjects [3]; [8]): 1 (11.1%) n (%)
TEAE: Dizziness (Chinese healthy subjects [3]; [8]): 1 (11.1%) n (%)
TEAE: Haemorrhoidal haemorrhage (Chinese healthy subjects [3]; [8]): 1 (11.1%) n (%)
TEAE: Headache (Chinese healthy subjects [3]; [8]): 1 (11.1%) n (%)
TEAE: Mouth ulceration (Chinese healthy subjects [3]; [8]): 1 (11.1%) n (%)
TEAEs considered treatment-related by the Investigator (Chinese healthy subjects [3]; sotagliflozin groups (200 and 400 mg)): 44.4%
selectivity for SGLT2 than that for SGLT1 (SGLT2): 20 fold
accumulation index at steady state ([4]; EMA data, European-American populations): about 2
Cmax with food compared to fasted condition [4, 9]: ~2.5 fold
total exposure with food compared to fasted condition [4, 9]: ~1.5 fold
maximum 24 h UGE [5]: 44 g
